The text below walks through data of ChEMBL document CHEMBL1130347, “Lanthionine-somatostatin analogs: synthesis, characterization, biological activity, and enzymatic stability studies” (J Med Chem, 1997).

Bridge positions count the residues as written; N and C are the ends. Square brackets hold non-standard residues; d marks the D form. Peptide text beside a SMILES is read from it. * marks the point of attachment. Threoninol(2S,3R) = C[C@@H](O)[C@H](CO)N*

The species entered for one data set is Rattus norvegicus. The data set is described as follows: Tested for inhibition of growth hormone (GH)release from primary cultures of male rat anterior pituitary cells. The class given is functional, cell-based. The following applies: Pituitary gland cell.
Data set [1] has as its target Somatostatin receptor type 2 (Mus musculus, UniProt P30875). The data set is described as follows: Tested for inhibition of radioligand binding to cloned somatostatin receptor mSSTR2b.
Data set [2] deals with Somatostatin receptor type 3 (Mus musculus, UniProt P30935). The data set is described as follows: Tested for inhibition of radioligand binding to cloned somatostatin receptor mSSTR3.
Sequence of Somatostatin receptor type 3 (P30935 whole entry): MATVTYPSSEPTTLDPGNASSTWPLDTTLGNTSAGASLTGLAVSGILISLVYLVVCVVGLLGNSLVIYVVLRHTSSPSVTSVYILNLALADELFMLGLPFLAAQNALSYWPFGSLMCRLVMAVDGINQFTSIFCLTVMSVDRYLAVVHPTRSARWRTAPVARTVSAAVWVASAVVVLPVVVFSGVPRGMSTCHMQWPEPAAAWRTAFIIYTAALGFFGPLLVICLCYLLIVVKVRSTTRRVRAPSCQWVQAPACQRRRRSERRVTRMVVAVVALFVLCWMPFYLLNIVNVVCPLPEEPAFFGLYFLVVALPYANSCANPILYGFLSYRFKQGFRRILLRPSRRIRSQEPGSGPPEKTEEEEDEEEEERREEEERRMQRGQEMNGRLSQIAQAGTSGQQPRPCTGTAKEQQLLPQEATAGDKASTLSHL
Data set [3] addresses Somatostatin receptor type 4 (Homo sapiens, UniProt P31391). The data set is described as follows: Tested for inhibition of radioligand binding to cloned somatostatin receptor hSSTR4.
Data set [4] deals with T1, Somatostatin receptor type 5 (Rattus norvegicus, UniProt P30938).
T1 sequence (P30938 whole entry): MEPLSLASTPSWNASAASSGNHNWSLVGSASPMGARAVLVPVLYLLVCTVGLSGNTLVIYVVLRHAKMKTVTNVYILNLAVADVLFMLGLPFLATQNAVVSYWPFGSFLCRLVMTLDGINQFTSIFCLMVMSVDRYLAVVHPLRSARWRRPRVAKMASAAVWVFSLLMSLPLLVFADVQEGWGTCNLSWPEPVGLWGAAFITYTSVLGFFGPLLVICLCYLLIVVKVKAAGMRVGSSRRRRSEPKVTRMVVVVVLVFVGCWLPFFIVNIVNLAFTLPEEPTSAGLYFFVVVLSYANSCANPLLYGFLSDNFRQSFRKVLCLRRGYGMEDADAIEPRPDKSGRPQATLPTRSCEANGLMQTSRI
The data set is described as follows: Tested for inhibition of radioligand binding to cloned somatostatin receptor rSSTR5.

Data set [5] addresses Somatostatin receptor type 5 (Homo sapiens, UniProt P35346). The data set is described as follows: Tested for inhibition of radioligand binding to cloned somatostatin receptor hSSTR5.
The nature of data set [6]: half-life of compound. The class given is ADME. An outline of the steps: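 Aliquots taken at 5, 15, 30, 45, 60 and 90 min were quenched in ice-cold 1 M acetic acid and centrifuged. Remaining peptide was measured by microbore RP-HPLC at 216 nm against homogenate calibration. A pseudo-first-order exponential fit gave k, and half-life = 0.693/k.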

Sequence of Somatostatin receptor type 4 (P31391 whole entry): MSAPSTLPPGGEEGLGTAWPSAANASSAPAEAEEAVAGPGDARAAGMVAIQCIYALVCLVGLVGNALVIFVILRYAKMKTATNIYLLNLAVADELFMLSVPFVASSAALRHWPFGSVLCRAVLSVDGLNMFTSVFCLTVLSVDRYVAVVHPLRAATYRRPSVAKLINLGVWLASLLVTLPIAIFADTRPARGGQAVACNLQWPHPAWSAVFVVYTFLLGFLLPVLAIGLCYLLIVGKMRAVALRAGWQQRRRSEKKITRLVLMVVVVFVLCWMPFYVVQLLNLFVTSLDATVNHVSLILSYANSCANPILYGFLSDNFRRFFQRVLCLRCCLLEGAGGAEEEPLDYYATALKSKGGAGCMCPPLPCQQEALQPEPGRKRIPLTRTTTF
Sequence of Somatostatin receptor type 2 (P30875 whole entry): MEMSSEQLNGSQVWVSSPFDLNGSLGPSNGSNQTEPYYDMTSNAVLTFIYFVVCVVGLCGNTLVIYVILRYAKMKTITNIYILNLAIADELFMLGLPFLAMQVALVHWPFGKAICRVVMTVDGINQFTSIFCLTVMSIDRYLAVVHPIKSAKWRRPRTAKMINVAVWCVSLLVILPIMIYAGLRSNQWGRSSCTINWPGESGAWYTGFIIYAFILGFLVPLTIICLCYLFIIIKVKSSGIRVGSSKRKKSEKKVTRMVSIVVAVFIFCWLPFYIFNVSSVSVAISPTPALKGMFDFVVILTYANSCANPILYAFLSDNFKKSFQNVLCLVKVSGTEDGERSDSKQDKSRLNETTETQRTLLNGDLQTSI
Sequence of Somatostatin receptor type 5 (Homo sapiens, UniProt P35346) (P35346 whole entry): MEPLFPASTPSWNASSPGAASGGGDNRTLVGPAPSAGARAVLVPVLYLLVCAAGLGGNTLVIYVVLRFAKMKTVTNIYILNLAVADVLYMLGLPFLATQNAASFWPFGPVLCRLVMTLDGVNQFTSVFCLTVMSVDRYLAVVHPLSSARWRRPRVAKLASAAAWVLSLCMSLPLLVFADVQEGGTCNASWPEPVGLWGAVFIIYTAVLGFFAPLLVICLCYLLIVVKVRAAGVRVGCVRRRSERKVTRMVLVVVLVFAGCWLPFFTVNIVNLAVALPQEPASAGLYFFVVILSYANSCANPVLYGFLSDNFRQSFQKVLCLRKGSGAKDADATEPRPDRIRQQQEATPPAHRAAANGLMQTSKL

`C[C@@H](O)[C@@H]1NC(=O)[C@H](CCCCN)NC(=O)[C@@H](Cc2c[nH]c3ccccc23)NC(=O)[C@H](Cc2ccccc2)NC(=O)[C@@H](N)CSC[C@@H](C(=O)O)NC1=O` [listing 1 of 2 here]: in the data set listed under Rattus norvegicus, the IC50 is more than 1000 nM.
As for `C[C@@H](O)[C@@H]1NC(=O)[C@H](CCCCN)NC(=O)[C@@H](Cc2c[nH]c3ccccc23)NC(=O)[C@H](Cc2ccccc2)NC(=O)[C@@H](N)CSC[C@@H](C(=O)O)NC1=O` [listing 2 of 2 here], the IC50 in data set [1], in data set [2] and in data set [3] was more than 1000 nM throughout.
As for `C[C@@H](O)[C@H]1NC(=O)[C@H](CCCCN)NC(=O)[C@@H](Cc2c[nH]c3ccccc23)NC(=O)[C@H](Cc2ccccc2)NC(=O)[C@@H](N)CSC[C@H](C(=O)O)NC1=O`, the IC50 in data set [4] worked out at 500 nM.
In data set [1], `C[C@@H](O)[C@@H]1NC(=O)[C@H](CCCCN)NC(=O)[C@@H](Cc2c[nH]c3ccccc23)NC(=O)[C@H](Cc2ccccc2)NC(=O)[C@@H](NC(=O)[C@H](N)Cc2ccccc2)CSSC[C@@H](C(=O)O)NC1=O` registered an IC50 of 13.6 nM.
Take `C[C@@H](O)[C@H]1NC(=O)[C@H](CCCCN)NC(=O)[C@@H](Cc2c[nH]c3ccccc23)NC(=O)[C@H](Cc2ccccc2)NC(=O)[C@@H](NC(=O)[C@@H](N)Cc2ccccc2)CSSC[C@H](C(=O)O)NC1=O`: the IC50 in data set [2] and in data set [3] was more than 1000 nM each time.
`C[C@@H](O)[C@H](NC(=O)[C@@H]1CSC[C@H](NC(=O)[C@H](N)Cc2ccccc2)C(=O)N[C@@H](Cc2ccccc2)C(=O)N[C@H](Cc2c[nH]c3ccccc23)C(=O)N[C@@H](CCCCN)C(=O)N[C@@H]([C@@H](C)O)C(=O)N1)C(N)=O` [listing 1 of 2 here] registered an IC50 in data set [5] of 4.92 nM.
With `C[C@@H](O)[C@H](NC(=O)[C@@H]1CSC[C@H](NC(=O)[C@H](N)Cc2ccccc2)C(=O)N[C@@H](Cc2ccccc2)C(=O)N[C@H](Cc2c[nH]c3ccccc23)C(=O)N[C@@H](CCCCN)C(=O)N[C@@H]([C@@H](C)O)C(=O)N1)C(N)=O` [listing 2 of 2 here], the values for the IC50 in data set [1], in data set [2] and in data set [3] were 16.6 nM, more than 1000 nM and more than 1000 nM, respectively.
As for `C[C@@H](O)[C@H](NC(=O)[C@@H]1CSC[C@@H](NC(=O)[C@H](N)Cc2ccccc2)C(=O)N[C@H](Cc2ccccc2)C(=O)N[C@@H](Cc2c[nH]c3ccccc23)C(=O)N[C@H](CCCCN)C(=O)N[C@@H]([C@@H](C)O)C(=O)N1)C(N)=O`, in the data set listed under Rattus norvegicus, the IC50 came to 70 nM.
On to `C[C@@H](O)[C@@H]1NC(=O)[C@H](CCCCN)NC(=O)[C@@H](Cc2c[nH]c3ccccc23)NC(=O)[C@H](Cc2ccccc2)NC(=O)[C@@H](NC(=O)[C@H](N)Cc2ccccc2)CSC[C@@H](C(=O)O)NC1=O`, for which the concentration for half-maximal inhibition (IC50) (in the data set listed under Rattus norvegicus; in data set [1]; in data set [2]; in data set [3]) was more than 1000 nM each time.
As to `C[C@@H](O)[C@H](CO)NC(=O)[C@@H]1CSSC[C@H](NC(=O)[C@H](N)Cc2ccccc2)C(=O)N[C@@H](Cc2ccccc2)C(=O)N[C@H](Cc2c[nH]c3ccccc23)C(=O)N[C@@H](CCCCN)C(=O)N[C@@H]([C@@H](C)O)C(=O)N1` (H-[dF]CF[dW]KTC-{Threoninol(2S,3R)}; disulfide 2-7), the IC50 was 0.52 nM in the data set listed under Rattus norvegicus, 0.28 nM in data set [1], 3 nM in data set [2] and 1.04 nM in data set [4]. In data set [6], this compound showed a half-life of 12.5 h.
Take `C[C@H](N)C(=O)NCC(=O)N[C@H]1CSSC[C@@H](C(=O)O)NC(=O)[C@H](CO)NC(=O)[C@H]([C@@H](C)O)NC(=O)[C@H](Cc2ccccc2)NC(=O)[C@H]([C@@H](C)O)NC(=O)[C@H](CCCCN)NC(=O)[C@H](Cc2c[nH]c3ccccc23)NC(=O)[C@H](Cc2ccccc2)NC(=O)[C@H](Cc2ccccc2)NC(=O)[C@H](CC(N)=O)NC(=O)[C@H](CCCCN)NC1=O` [SOMATOSTATIN]: half-maximal inhibition in the data set listed under Rattus norvegicus (IC50) was put at 0.52 nM.
